Assays:
[1] = target: T1, Estrogen receptor (Mus musculus) (UniProt O08537+P19785); experiment: (§1) Estrogenic activity in uterotrophic assay in immature mice at 2 ug subcutaneous dose; assay type: functional
In short: (§2)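 Immature female NMRI mice, 20 days old, in groups of 6-10, were dosed sc once daily for three consecutive days. Compounds were given in PEG/0.9% saline 1:1; vehicle controls were included. Animals were killed 24 h after the last dose. Uteri were fixed in Bouin solution and the effect was taken as uterine dry weight (mg)/body weight (g) ×100, given as mean ± SD.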

[2] = target: T1, Estrogen receptor (Mus musculus); experiment: (§3) Estrogenic activity in uterotrophic assay in immature mice at 40.0 ug subcutaneous dose; assay type: functional; in short: as §2
[3] = target: T1, Estrogen receptor (Mus musculus); experiment: (§4) Estrogenic activity in uterotrophic assay in immature mice at 125 ug subcutaneous dose; assay type: functional; in short: as §2
[4] = target: T2, Androgen Receptor (Bos taurus) (UniProt Q5EM59); experiment: Relative binding affinity(RBA) for 50% displacement of [3H]mibolerone from Androgen receptor compared to testorone
T2 sequence (whole entry): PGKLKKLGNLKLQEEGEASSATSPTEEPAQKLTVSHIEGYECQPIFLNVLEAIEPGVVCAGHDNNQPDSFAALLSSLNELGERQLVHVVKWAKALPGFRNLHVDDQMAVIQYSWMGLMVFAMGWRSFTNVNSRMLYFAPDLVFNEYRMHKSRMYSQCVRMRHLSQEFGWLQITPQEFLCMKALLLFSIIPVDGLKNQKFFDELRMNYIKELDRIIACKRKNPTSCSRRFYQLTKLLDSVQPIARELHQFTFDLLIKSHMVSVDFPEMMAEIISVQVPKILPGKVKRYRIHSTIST
In short: (§5)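 Receptor source was calf uterine cytosol (105000g supernatant, 3 mg/mL protein in assay). Buffers were Tris/EDTA pH 7.4, with NaN₃ for ER, molybdate/glycerol for AR, and sucrose for PR. Tracers were 1 nM [³H]estradiol, [³H]mibolerone or [³H]Org 2058. Incubation was at 0–4 °C for 16 h (ER) or 2 h (AR, PR), with 4–6 competitor concentrations. Nonspecific binding used 2 µM of the unlabeled hormone. Separation was by dextran-coated charcoal. RBA is the ratio of IC50 values for hormone and compound ×100, mean of two triplicate experiments.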

[5] = target: T1, Estrogen receptor (Mus musculus); experiment: as §4; assay type: functional; in short: as §2; remark: listed apart in the source
[6] = test system: MCF7; experiment: Effect on hormone-dependent MCF-7 human breast cancer cell proliferation at 1x10E-6M; assay type: functional
In short: (§6)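 Cells were plated at about 2 × 10⁴ per well in six-well dishes. MCF-7 cells were grown in modified improved MEM with 5% NCS, switched to charcoal-treated NCS two weeks before the test, and exposed for 5 days with a re-dose on day 4. MDA-MB 231 cells were grown in McCoy 5a with 10% NCS and exposed for 2 days. Compounds were given 1 day after plating in 0.1% DMSO, with DMSO-matched controls. Read-out was cell number as % T/C, mean of three experiments with six dishes.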

[7] = test system: MCF7; experiment: Effect on hormone-dependent MCF-7 human breast cancer cell proliferation at 1x10E-5 M; assay type: functional; in short: as §6
[8] = target: T1, Estrogen receptor (Mus musculus); experiment: Inhibition of 0.4 ug estrone-stimulated uterine growth in mice at 40.0 ug subcutaneous dose; assay type: functional
In short: (§7)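 Immature 20-day-old female NMRI mice received sc injections on three consecutive days. Each injection held 0.4 µg estrone plus the compound in PEG/saline 1:1. […] Significance was tested by Mann-Whitney U test.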

[9] = target: T1, Estrogen receptor (Mus musculus); experiment: Inhibition of 0.4 ug estrone-stimulated uterine growth in mice at 2 ug subcutaneous dose; assay type: functional; in short: as §7
[10] = test system: MDA-MB-231; experiment: Effect on [3H]thymidine incorporation into MDA-MB 231 human breast cancer cells at 1x10E-5 M; assay type: functional
In short: (§8)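 Cells were seeded at ~2 × 10⁴ per well, treated from the next day in 0.1% DMSO, with DMSO controls. MCF-7 cells were held in charcoal-stripped NCS for 2 weeks, treated for 5 days and re-dosed on day 4. MDA-MB 231 cells were grown in McCoy 5a/10% NCS and treated for 2 days. At the end, 1 µCi [³H]thymidine per well was added for 2 h. Result is % T/C, mean of three experiments × six dishes.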

[11] = target: T1, Estrogen receptor (Mus musculus); experiment: Inhibition of 0.4 ug estrone-stimulated uterine growth in mice at 125 ug subcutaneous dose; assay type: functional; in short: as §7
[12] = target: T1, Estrogen receptor (Mus musculus); experiment: as §1; assay type: functional; in short: as §2; remark: listed apart in the source
[13] = test system: MDA-MB-231; experiment: Cytostatic effect on hormone-independent MDA-MB 231 human breast cancer cell proliferation at 1x10E-6M; assay type: functional; in short: as §6
[14] = test system: MCF7; experiment: Effect on [3H]thymidine incorporation into MCF-7 human breast cancer cells at 1x10E-5 M; assay type: functional; in short: as §8
[15] = target: T1, Estrogen receptor (Mus musculus); experiment: as §3; assay type: functional; in short: as §2; remark: listed apart in the source
[16] = species on record: Bos taurus; experiment: Relative binding affinity(RBA) as ratio of progesterone and compound required to displace [3H]-org 2058 binding to Progesterone receptor by 50%; in short: as §5
[17] = test system: MCF7; experiment: Effect on [3H]thymidine incorporation into MCF-7 human breast cancer cells at 1x10E-6M; assay type: functional; in short: as §8
[18] = test system: MDA-MB-231; experiment: Cytostatic effect on hormone-independent MDA-MB 231 human breast cancer cell proliferation at 1x10E-5 M; assay type: functional; in short: as §6
[19] = target: Estrogen receptor (Bos taurus) (UniProt Q9XSB5+P49884); experiment: Relative binding affinity(RBA) for 50% displacement of [3H]-estradiol from Estrogen receptor compared to 17-beta-estradiol; assay type: protein assay; in short: as §5
[20] = test system: MDA-MB-231; experiment: Effect on [3H]thymidine incorporation into MDA-MB 231 human breast cancer cells at 5x10E-6M; assay type: functional; in short: as §8
[21] = test system: MDA-MB-231; experiment: Effect on [3H]-thymidine incorporation into MDA-MB 231 human breast cancer cells at 1x10E-6M; assay type: functional; in short: as §8
[22] = test system: MCF7; experiment: Effect on [3H]-thymidine incorporation into MCF-7 human breast cancer cells at 1x10E-5 M; assay type: functional; in short: as §8
[23] = test system: MDA-MB-231; experiment: Cytostatic effect on hormone-independent MDA-MB 231 human breast cancer cell proliferation at5x10E-6M; assay type: functional; in short: as §6
[24] = target: T2, Androgen Receptor (Bos taurus); experiment: Relative binding affinities (RBA) for Androgen receptor (AR); in short: as §5
[25] = target: T3, Androgen receptor (Mus musculus) (UniProt P19091); experiment: Relative effect on seminal vesicle weight in adult and castrated mice at 1000 ug dose; assay type: functional, tissue-based
T3 sequence (whole entry): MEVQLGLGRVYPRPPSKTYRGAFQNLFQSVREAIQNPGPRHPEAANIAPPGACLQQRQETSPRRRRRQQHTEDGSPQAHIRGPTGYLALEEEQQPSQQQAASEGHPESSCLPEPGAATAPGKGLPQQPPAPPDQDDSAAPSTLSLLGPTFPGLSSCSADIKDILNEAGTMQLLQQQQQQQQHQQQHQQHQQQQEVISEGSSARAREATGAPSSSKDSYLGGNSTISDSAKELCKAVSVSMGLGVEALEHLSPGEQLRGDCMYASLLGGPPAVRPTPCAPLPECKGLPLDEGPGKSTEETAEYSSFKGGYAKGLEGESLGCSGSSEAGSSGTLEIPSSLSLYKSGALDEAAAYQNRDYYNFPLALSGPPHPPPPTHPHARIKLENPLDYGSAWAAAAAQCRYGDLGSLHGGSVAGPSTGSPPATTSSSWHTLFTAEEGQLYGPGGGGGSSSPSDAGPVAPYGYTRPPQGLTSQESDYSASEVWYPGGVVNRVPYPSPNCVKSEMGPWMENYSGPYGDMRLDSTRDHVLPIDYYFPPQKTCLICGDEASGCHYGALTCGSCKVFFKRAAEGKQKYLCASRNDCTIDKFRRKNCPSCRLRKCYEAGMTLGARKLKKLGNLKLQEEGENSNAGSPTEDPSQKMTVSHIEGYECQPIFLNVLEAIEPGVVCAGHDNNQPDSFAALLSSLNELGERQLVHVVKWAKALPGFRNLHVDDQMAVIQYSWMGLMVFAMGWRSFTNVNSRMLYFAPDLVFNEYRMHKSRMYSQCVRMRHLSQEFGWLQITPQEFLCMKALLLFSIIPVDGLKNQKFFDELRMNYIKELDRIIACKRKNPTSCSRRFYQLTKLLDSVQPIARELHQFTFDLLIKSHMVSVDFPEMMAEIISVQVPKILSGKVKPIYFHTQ
In short: (§9)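 Adult male mice, 23–25 g, six per group, were used intact or castrated via the scrotal route under ether 5 days before the test. Castrates received 0.3 mg testosterone propionate daily. Compounds were injected daily in olive oil for nine days. Seminal vesicles were taken 24 h later, fixed in Bouin solution, dried overnight at 100 °C and weighed. Result is organ mg/body g ×100; % inhibition = [1 − treated/control] × 100.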

[26] = target: T1, Estrogen receptor (Mus musculus); experiment: (§10) Estrogenic activity in uterotrophic assay in immature mice at 10.0 ug subcutaneous dose; assay type: functional; in short: as §2
[27] = target: T1, Estrogen receptor (Mus musculus); experiment: (§11) Estrogenic activity in uterotrophic assay in immature mice at 250 ug subcutaneous dose; assay type: functional; in short: as §2
[28] = target: T3, Androgen receptor (Mus musculus); experiment: Inhibition of seminal vesicle weight in intact mice at 10.0 ug
[29] = target: T3, Androgen receptor (Mus musculus); experiment: as above; remark: listed apart in the source
[30] = target: T1, Estrogen receptor (Mus musculus); experiment: as §11; assay type: functional; in short: as §2; remark: listed apart in the source
[31] = target: T3, Androgen receptor (Mus musculus); experiment: Inhibition of seminal vesicle weight in intact mice at 100 ug
[32] = target: T1, Estrogen receptor (Mus musculus); experiment: (§12) Estrogenic activity in uterotrophic assay in immature mice at 50.0 ug subcutaneous dose; assay type: functional; in short: as §2
[33] = target: T3, Androgen receptor (Mus musculus); experiment: Relative effect on seminal vesicle weight in adult and castrated mice at 10 ug dose; assay type: functional, tissue-based; in short: as §9
[34] = target: T3, Androgen receptor (Mus musculus); experiment: Relative effect on seminal vesicle weight in adult and castrated mice at 100 ug dose; assay type: functional, tissue-based; in short: as §9
[35] = target: T1, Estrogen receptor (Mus musculus); experiment: as §10; assay type: functional; in short: as §2; remark: listed apart in the source
[36] = target: T1, Estrogen receptor (Mus musculus); experiment: as §12; assay type: functional; in short: as §2; remark: listed apart in the source

T1 sequence (O08537 whole entry, looked up): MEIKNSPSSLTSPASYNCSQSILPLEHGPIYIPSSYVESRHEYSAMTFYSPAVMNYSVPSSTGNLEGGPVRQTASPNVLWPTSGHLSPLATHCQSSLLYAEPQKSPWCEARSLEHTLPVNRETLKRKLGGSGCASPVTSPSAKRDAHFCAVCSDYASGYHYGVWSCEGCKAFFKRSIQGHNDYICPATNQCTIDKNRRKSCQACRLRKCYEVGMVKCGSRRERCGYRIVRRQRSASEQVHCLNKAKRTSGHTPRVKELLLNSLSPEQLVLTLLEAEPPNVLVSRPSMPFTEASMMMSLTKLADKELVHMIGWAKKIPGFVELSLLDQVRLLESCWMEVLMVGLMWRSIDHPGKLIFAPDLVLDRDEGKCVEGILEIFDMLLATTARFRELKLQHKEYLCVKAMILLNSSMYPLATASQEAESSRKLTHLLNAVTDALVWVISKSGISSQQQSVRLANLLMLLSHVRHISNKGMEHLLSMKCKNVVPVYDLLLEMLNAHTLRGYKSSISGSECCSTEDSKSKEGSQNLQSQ
T1 sequence (P19785 whole entry, looked up): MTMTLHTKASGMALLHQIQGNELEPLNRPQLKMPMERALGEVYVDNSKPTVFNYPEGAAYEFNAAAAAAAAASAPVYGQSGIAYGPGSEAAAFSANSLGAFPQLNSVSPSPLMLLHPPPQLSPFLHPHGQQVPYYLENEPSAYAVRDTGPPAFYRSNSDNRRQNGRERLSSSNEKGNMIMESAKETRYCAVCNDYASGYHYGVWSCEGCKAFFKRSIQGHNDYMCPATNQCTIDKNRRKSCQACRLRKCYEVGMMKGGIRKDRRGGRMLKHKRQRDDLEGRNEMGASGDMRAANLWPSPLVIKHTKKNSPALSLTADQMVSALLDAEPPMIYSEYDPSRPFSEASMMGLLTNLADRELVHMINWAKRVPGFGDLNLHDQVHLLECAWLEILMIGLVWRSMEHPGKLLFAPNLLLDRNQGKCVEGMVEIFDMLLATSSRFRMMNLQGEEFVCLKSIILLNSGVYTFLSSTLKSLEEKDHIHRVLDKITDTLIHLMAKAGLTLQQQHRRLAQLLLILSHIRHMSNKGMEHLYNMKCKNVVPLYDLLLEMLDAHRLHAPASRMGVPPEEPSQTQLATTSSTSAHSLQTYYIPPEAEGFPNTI

| Compound | Effect [1] | RBA [4] | T/C [6] | T/C [7] | inhibition [9] | T/C [10] | Effect [12] | T/C [13] | T/C [14] | RBA [16] | T/C [17] | T/C [18] | RBA [19] | T/C [20] | T/C [21] | T/C [23] | also measured |
| --- | --- | --- | --- | --- | --- | --- | --- | --- | --- | --- | --- | --- | --- | --- | --- | --- | --- |
| CCC1Cc2cc(OC(C)=O)ccc2-c2c(C=O)c3cc(OC(C)=O)ccc3n21 (stereo not given) | 14.5 | 0.03 | 55% | 13% | 19.6% | 7% | 48.2 | 75% | 3% | < 0.01 | 41% | 14% | 4.6 | – | – | – | Effect [2]: 38.2; Effect [3]: 56; Effect [5]: 54.7; inhibition [8]: 2.6%; inhibition [11]: 2.7%; Effect [15]: 54.7 |
| CCc1cc2cc(OC(C)=O)ccc2c2cc3ccc(OC(C)=O)cc3n12 | – | 0.01 | 75% | 5% | – | 3% | – | – | – | < 0.01 | 70% | – | 1.5 | 7% | 80% | 8% | T/C [22]: 3% |
| CC(=O)Oc1ccc2c(c1)CCn1c-2cc2cc(OC(C)=O)ccc21 | – | – | – | – | – | – | – | – | – | < 0.01 | – | – | 2 | – | – | – | relative binding affinity (RBA) [24]: < 0.01 |
| CC(=O)Oc1ccc2c(c1)CC(C)n1c-2cc2cc(OC(C)=O)ccc21 (stereo not given) | 21.2 | 0.2 | – | 7% | -8% | 5% | 52.6 | 78% | 2% | 0.01 | 36% | 5% | 12 | 10% | 65% | 10% | Relative seminal vesicle weight [25]: 45.2; Effect [26]: 26.3; Effect [27]: 61.1; inhibition [28]: 1%; inhibition [29]: 1%; Effect [30]: 72.2; inhibition [31]: 27%; Effect [32]: 61.2; Relative seminal vesicle weight [33]: 195; Relative seminal vesicle weight [34]: 145; Effect [35]: 56; Effect [36]: 53.3 |

Reference: ChEMBL document CHEMBL1124929, “Indolo[2,1-a]isoquinolines. Syntheses, steroid hormone receptor binding affinities, and cytostatic activity” (1990)
